B1: IKKβ(1-669) EE, 6xHis tag removed (enzyme, human, UniProt O14920 1-669, looked up)
chain: MSWSPSLTTQTCGAWEMKERLGTGGFGNVIRWHNQETGEQIAIKQCRQELSPRNRERWCLEIQIMRRLTHPNVVAARDVPEGMQNLAPNDLPLLAMEYCQGGDLRKYLNQFENCCGLREGAILTLLSDIASALRYLHENRIIHRDLKPENIVLQQGEQRLIHKIIDLGYAKELDQGELCTEFVGTLQYLAPELLEQQKYTVTVDYWSFGTLAFECITGFRPFLPNWQPVQWHSKVRQKSEVDIVVSEDLNGTVKFSSSLPYPNNLNSVLAERLEKWLQLMLMWHPRQRGTDPTYGPNGCFKALDDILNLKLVHILNMVTGTIHTYPVTEDESLQSLKARIQQDTGIPEEDQELLQEAGLALIPDKPATQCISDGKLNEGHTLDMDLVFLFDNSKITYETQISPRPQPESVSCILQEPKRNLAFFQLRKVWGQVWHSIQTLKEDCNRLQQGQRAAMMNLLRNNSCLSKMKNSMASMSQQLKAKLDFFKTSIQIDLEKYSEQTEFGITSDKLLLAWREMEQAVELCGRENEVKLLVERMMALQTDIVDLQRSPMGRKQGGTLDDLEEQARELYRRLREKPRDQRTEGDSQEMVRLLLQAIQSFEKKVRVIYTQLSKTVVCKQKALELLPKVEEVVSLMNEDEKTVVRLQEKRQKELWNLLKIACSKVRGPV

Data set [1] has as its target T1, IKKα(10-667) EE homodimer (Homo sapiens, UniProt O15111, S176E/S180E).
T1 sequence (O15111 10-667 S176E/S180E): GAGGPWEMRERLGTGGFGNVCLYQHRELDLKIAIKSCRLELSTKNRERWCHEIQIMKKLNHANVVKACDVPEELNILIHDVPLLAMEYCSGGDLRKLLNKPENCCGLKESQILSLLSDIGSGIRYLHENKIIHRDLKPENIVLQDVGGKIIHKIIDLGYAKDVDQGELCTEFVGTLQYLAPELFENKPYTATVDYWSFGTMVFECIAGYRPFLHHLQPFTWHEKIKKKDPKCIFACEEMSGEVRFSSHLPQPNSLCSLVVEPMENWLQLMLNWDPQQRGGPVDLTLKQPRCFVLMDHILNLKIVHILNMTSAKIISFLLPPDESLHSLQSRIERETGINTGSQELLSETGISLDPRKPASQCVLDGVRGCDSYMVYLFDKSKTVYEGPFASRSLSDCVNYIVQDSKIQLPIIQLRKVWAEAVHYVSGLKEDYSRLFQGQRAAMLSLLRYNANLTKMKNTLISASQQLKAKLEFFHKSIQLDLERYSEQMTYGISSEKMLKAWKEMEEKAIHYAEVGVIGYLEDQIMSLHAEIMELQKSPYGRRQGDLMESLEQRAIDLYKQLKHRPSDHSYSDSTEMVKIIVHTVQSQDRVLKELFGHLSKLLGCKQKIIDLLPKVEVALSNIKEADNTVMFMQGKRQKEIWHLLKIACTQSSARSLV
Description: ITC of synthetic YDDΦxΦ peptides with IKKα homodimer. The format is binding. The following applies: for ITC binding to IKKα, in words: 25 °C, titration of the IKKα homodimer with synthetic peptide. A digest of the protocol: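 IKKα(10-667) EE was expressed in Sf21 insect cells and purified by Ni-NTA affinity. It was then dialyzed overnight at 4 °C against ITC buffer (20 mM HEPES pH 8.0, 150 mM NaCl, 1 mM TCEP), which was used for all titrations unless otherwise stated.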

For data set [2], the system named is IKKα/β heterodimer (6xHis-IKKβ(1-669) EE, Strep-IKKα(10-667) EE). The data set can be described thus: MBP-pulldown with purified IKKα/β heterodimer. The format is binding. The settings on record: MBP-IκBα pep(s) vs MBP negative control, Coomassie. The gist of the method:
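Heterodimer co-expressed in Sf21 insect cells, purified on Strep-Tactin then Ni-NTA, pre-incubated with 1 mM ATP, MgCl2, β-glycerophosphate, NaF and orthovanadate for 1 h on ice, then gel-filtered in Tris pH 8.0 buffer. MBP-fusion baits expressed in E. coli BL21(DE3), captured on amylose resin. Binding in 20 mM Tris pH 8.0, 150 mM NaCl, 2 mM DTT. Bound proteins Coomassie-stained.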

Data set [3] deals with the molecule itself. The data set can be described thus: crystal structure.
The target of data set [4] is T2, IKKα(10-667) EE, 6xHis tag removed (UniProt O15111 10-667, S176E | S180E).
T2 sequence (looked up): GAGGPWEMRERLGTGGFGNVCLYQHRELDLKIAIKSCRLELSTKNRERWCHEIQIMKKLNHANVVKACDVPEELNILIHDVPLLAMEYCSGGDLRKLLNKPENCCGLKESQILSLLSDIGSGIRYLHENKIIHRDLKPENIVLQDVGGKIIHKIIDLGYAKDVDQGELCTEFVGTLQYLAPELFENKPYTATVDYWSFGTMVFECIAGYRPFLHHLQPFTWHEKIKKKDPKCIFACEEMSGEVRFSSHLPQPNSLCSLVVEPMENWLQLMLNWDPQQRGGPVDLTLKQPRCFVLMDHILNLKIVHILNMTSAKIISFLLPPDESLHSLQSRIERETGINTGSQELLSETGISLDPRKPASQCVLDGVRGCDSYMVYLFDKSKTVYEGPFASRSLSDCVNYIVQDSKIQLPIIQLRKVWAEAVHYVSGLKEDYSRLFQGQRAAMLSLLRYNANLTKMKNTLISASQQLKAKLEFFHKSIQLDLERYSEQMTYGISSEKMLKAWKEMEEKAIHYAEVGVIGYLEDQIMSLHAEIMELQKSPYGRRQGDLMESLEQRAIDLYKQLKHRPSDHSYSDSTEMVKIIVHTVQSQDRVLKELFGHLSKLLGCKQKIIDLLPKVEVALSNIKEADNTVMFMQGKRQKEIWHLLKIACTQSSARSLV
The data set can be described thus: ITC.

Data set [5] concerns the target T3, 6xHis-IKKβ(1-669) EE (human, UniProt O14920 1-669, S177E | S181E).
T3 sequence (looked up): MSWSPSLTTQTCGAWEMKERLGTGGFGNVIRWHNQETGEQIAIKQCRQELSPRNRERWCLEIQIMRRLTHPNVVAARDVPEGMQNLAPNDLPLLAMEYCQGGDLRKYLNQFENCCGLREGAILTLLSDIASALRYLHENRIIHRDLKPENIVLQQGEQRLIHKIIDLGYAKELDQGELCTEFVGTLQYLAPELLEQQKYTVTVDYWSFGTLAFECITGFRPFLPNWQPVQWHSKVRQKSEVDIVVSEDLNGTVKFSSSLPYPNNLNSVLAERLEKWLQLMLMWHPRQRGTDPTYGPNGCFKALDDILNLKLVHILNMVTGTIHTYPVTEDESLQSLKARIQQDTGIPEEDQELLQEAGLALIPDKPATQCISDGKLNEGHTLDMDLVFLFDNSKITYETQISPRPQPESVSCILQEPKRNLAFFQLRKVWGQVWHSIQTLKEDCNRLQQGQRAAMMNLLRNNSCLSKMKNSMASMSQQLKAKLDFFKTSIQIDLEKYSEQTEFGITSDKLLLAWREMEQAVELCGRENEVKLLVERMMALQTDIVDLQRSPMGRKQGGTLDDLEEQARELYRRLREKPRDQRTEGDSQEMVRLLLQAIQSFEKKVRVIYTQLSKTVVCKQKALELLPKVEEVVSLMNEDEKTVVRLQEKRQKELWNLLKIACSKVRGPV
Description: cross-linking.

Data set [6] deals with T3, 6xHis-IKKβ(1-669) EE. The data set can be described thus: pull-down.
Data set [7] relates to MEF cells KO for IκBα, IκBβ, IκBε. Description: In cellulo degradation of retro-transduced IκBα proteins after TNFα. The format is cell-based, mouse. The following applies: retro-transduced IκBα constructs, TNFα 20 ng/ml, compared with wt IκBα. A digest of the protocol: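 Retroviruses came from Phoenix-eco cells (5 × 10^6) transfected with 6 μg pBABE-IκBα plasmid; empty vector was the control. Medium was changed at 6 h and the virus-containing medium collected at 48 h, filtered, and used to infect the MEFs.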

Data set [8] concerns the target T3, 6xHis-IKKβ(1-669) EE. Description: pull-down. The source holds these as a separate data set.
Data set [9] addresses B1. Description: ITC. In general terms: In ITC the heat of successive injections is recorded.

“Also recorded” adds a separate entry of the source. Where no end group is shown, it is not given here. MBP = maltose binding protein (fused N-terminally to the peptide)

The molecule “EFTEDELPYDDLVFGGQRLTL-NH2 [IκBα pep C308L]” had a Kd in [1] of 0.42 µM.

As to EFTEDELPpYDDLVFGGQRLTL [pY-IκBα pep], the “ITC binding to IKKα, in words” value in [1] is reported as “too weak to allow for accurate thermodynamic analysis; also recorded: absence of interaction”.

Take “IκBα pep(s): 17 amino acid peptide, residues 301-317 of IκBα, fused to MBP ({MBP}-DELPYDDCVFGGQRLTL)”: the “binding of the IKKα/β heterodimer in MBP-pulldown, in words” value in [2] was “specifically binds”.

Regarding LSSANSLYDDIECFLMELEQPA [IRF7 pep], the “ITC binding to IKKα, in words” value in [1] is on record as “too weak to allow for accurate thermodynamic analysis; also recorded: binds with weak affinity to IKKα”.

In the case of B1, in data set [3], the binding result is recorded as “binds”.

As for GLDGIIEYDDFKLNSSIVEPKE [p100 pep (synthetic, residues 8-29 of p100)], in data set [4], the Kd was roughly 12 µM, the dH was roughly -13.4 kcal/mol and the “stoichiometry N” value is 0.6.

Regarding EFTEDELPYDDLVFGGQKLTL-NH2 [C308L/R314K IκBα pep (synthetic)], in data set [5], the binding result was “binds”.

B2: MBP-IκBα full length (natural protein, human, UniProt P25963 1-317, looked up)
chain: MFQAAERPQEWAMEGPRDGLKKERLLDDRHDSGLDSMKDEEYEQMVKELQEIRLEPQEVPRGSEPWKQQLTEDGDSFLHLAIIHEEKALTMEVIRQVKGDLAFLNFQNNLQQTPLHLAVITNQPEIAEALLGAGCDPELRDFRGNTPLHLACEQGCLASVGVLTQSCTTPHLHSILKATNYNGHTCLHLASIHGYLGIVELLVSLGADVNAQEPCNGRTALHLAVDLQNPDLVSLLLKCGADVNRVTYQGYSPYQLTWGRPSTRIQQQLGQLTLENLQMLPESEDEESYDTESEFTEFTEDELPYDDCVFGGQRLTL
As for B2, in data set [6], the binding result is “binds”.

B3: IkBa C308F (protein, UniProt P25963 1-317, looked up, variant C308F)
NF-kappa-B inhibitor alpha: MFQAAERPQEWAMEGPRDGLKKERLLDDRHDSGLDSMKDEEYEQMVKELQEIRLEPQEVPRGSEPWKQQLTEDGDSFLHLAIIHEEKALTMEVIRQVKGDLAFLNFQNNLQQTPLHLAVITNQPEIAEALLGAGCDPELRDFRGNTPLHLACEQGCLASVGVLTQSCTTPHLHSILKATNYNGHTCLHLASIHGYLGIVELLVSLGADVNAQEPCNGRTALHLAVDLQNPDLVSLLLKCGADVNRVTYQGYSPYQLTWGRPSTRIQQQLGQLTLENLQMLPESEDEESYDTESEFTEFTEDELPYDDFVFGGQRLTL
On to B3, for which the “IκBα degradation after TNFα stimulation, in words” value in [7] was “slightly faster compared to that of the wt IκBα protein”.

In the case of DELPYDDFVFGGQRLTL (peptide, UniProt P25963 301-317, looked up) [MBP-IκBα pep(s) C308F], the binding result in data set [8] was “binds”.

As for DELPYDDLVFGGQRLTL (peptide, UniProt P25963 301-317, looked up) [MBP-IκBα pep(s) C308L], in [8], the binding result was “binds”.

B4: MBP-IκBα(73-317) (domain or fragment, human, UniProt P25963 73-317, looked up)
chain: DGDSFLHLAIIHEEKALTMEVIRQVKGDLAFLNFQNNLQQTPLHLAVITNQPEIAEALLGAGCDPELRDFRGNTPLHLACEQGCLASVGVLTQSCTTPHLHSILKATNYNGHTCLHLASIHGYLGIVELLVSLGADVNAQEPCNGRTALHLAVDLQNPDLVSLLLKCGADVNRVTYQGYSPYQLTWGRPSTRIQQQLGQLTLENLQMLPESEDEESYDTESEFTEFTEDELPYDDCVFGGQRLTL
B4: the binding result in data set [8] is listed as “binds”.

Consider EFTEDELPYDDCVFGGQRLTL [IκBα pep (synthetic, residues 297-317 of IκBα)], for which, in [9], binding was put at a Kd of 40 µM, the dH is -16.3 kcal/mol and the “stoichiometry N” value turned out to be 0.63. For the same molecule, in data set [4], the Kd was 7.7 µM, the dH is -14.2 kcal/mol and the “stoichiometry N” value worked out at 0.63.

On to EFTEDELPYDDLVFGGQRLTL-NH2 [C308L IκBα pep (synthetic)], for which, in [9], the Kd turned out to be 2.4 µM, the dH was -11.5 kcal/mol and the “stoichiometry N” value is 0.66.

One may read the Kd as the constant that tells how readily two partners part at equilibrium. Low values mean a tighter complex, high ones a looser complex. As usually defined, the stoichiometry N is the number of molecules, sites or subunits per partner or assembly.

The values are drawn from publication PMC11371828 (Nature Communications, 2024).
